According to ChEMBL document CHEMBL1124841, “Chalcones: a new class of antimitotic agents” (1990):

Assays:
HeLa [1] = assay: In vitro antimitotic activity against HeLa cells after 6 hours exposure; type: functional, Homo sapiens
How it was run: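 Asynchronous HeLa cells were exposed to compound continuously for 6 h. Mitotic index (cells in mitosis/cells counted) was scored on about 300 cells counted across three fields. The equivalent dose (ED) is the concentration giving the same mitotic index as the colchicine standard at 0.05 µg/mL.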

L1210 [2] = assay: The ratio of survival time for treated divided by survival time of control x 100 at a dose of […] in L1210 leukemia cells; type: functional, Mus musculus
B16 [3] = assay: The ratio of survival time for treated divided by survival time of control x 100 at a dose of 25 mg/kg in B16 melanoma cells; type: functional, Mus musculus
How it was run: (§1)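 Mice inoculated ip on day 0 with 1 × 10^5 L1210 leukemia or B16 melanoma cells. Compounds given ip once daily on days 1-9, suspended or dissolved in 5% PVP. Survival time recorded and averaged per group. Value is mean survival of treated over control × 100.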

L1210 [4] = assay: The ratio of survival time for treated divided by survival time of control x 100 at a dose of 50 mg/kg in L1210 leukemia cells; type: functional, Mus musculus; how it was run: as §1
HeLa [5] = assay: In vitro antimitotic activity against HeLa cells after 1 hr exposure to the compound; type: functional, Homo sapiens
How it was run: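 HeLa cells exposed to compound for 1 h, washed in fresh medium, then kept 18 h in compound-free medium. Mitotic index (cells in mitosis/cells counted) scored as in the 6-h test. The reported equivalent dose (ED) is the concentration giving the same mitotic index as vinblastine at 0.06 µg/mL.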

L1210 [6] = assay: The ratio of survival time for treated divided by survival time of control x 100 at a dose of 6.25 mg/kg in L1210 leukemia cells; type: functional, Mus musculus; how it was run: as §1
B16 [7] = assay: The ratio of survival time for treated divided by survival time of control x 100 at a dose of […] in B16 melanoma cells; type: functional, Mus musculus
L1210 [8] = assay: The ratio of survival time for treated divided by survival time of control x 100 at a dose of 25 mg/kg in L1210 leukemia cells; type: functional, Mus musculus; how it was run: as §1
B16 [9] = assay: The ratio of survival time for treated divided by survival time of control x 100 at a dose of 100 mg/kg in B16 melanoma cells; type: functional, Mus musculus; how it was run: as §1
L1210 [10] = assay: The ratio of survival time for treated divided by survival time of control x 100 at a dose of 0.2 mg/kg in L1210 leukemia cells; type: functional, Mus musculus; how it was run: as §1
B16 [11] = assay: The ratio of survival time for treated divided by survival time of control x 100 at a dose of 0.2 mg/kg in B16 melanoma cells; type: functional, Mus musculus; how it was run: as §1

SMILES | ED (HeLa [1]) [µg/mL] | further results
COc1cc2c(c(OC)c1OC)-c1ccc(OC)c(=O)cc1[C@@H](NC(C)=O)CC2 [COLCHICINE] | 0.05 | 
COc1cc(C(=O)/C=C/c2ccc(N3CCOCC3)cc2)cc(OC)c1OC | 6.25 | 
COc1ccc(OC)c(C(=O)/C=C/c2ccc(NC(C)=O)cc2)c1 | 6.25 | 
COc1cc(C(=O)/C=C/c2cccc(NC(C)=O)c2)cc(OC)c1OC | >100 | 
O=C(/C=C/c1ccccc1)c1ccccc1 [CHALCONE] | 3.1 | 
COc1cc(C(=O)/C=C(\C)c2ccc(N)cc2)cc(OC)c1OC | 0.3 | 
COc1ccc(OC)c(C(=O)/C(C)=C/c2ccc(N(C)C)cc2)c1 | 0.0038 | T/C (L1210 [2]): 137%; T/C (B16 [3]): 183%; T/C (L1210 [4]): 154%; ED (HeLa [5]): 0.06 µg/mL; T/C (L1210 [6]): 126%; T/C (B16 [7]): 146%; T/C (L1210 [8]): 146%
COc1ccc(C(=O)/C=C/c2ccc(NC(C)=O)cc2)c(OC)c1OC | 3.1 | 
COc1cc(C(=O)/C=C/c2ccc(SC)cc2)cc(OC)c1OC | 0.3 | 
COc1ccc(OC)c(C(=O)/C(Cl)=C/c2ccc(N(C)C)cc2)c1 | 0.015 | 
COc1ccccc1C(=O)/C=C/c1ccc(N(C)C)cc1 | 0.15 | ED (HeLa [5]): 6.25 µg/mL
COc1cc(C(=O)/C=C/c2ccncc2)cc(OC)c1OC | 25 | 
COc1cc(C(=O)/C=C(\C)c2ccccc2)cc(OC)c1OC | 3.1 | 
CCCCNc1ccc(/C=C/C(=O)c2cc(OC)c(OC)c(OC)c2)cc1 | 6.25 | 
COC(=O)Nc1ccc(/C=C/C(=O)c2cc(OC)c(OC)c(OC)c2)cc1 | 3.1 | 
COc1cc(C(=O)/C=C/c2cccc(N)c2)cc(OC)c1OC | 0.15 | 
COc1cc(C(=O)/C=C/c2cccs2)cc(OC)c1OC | 3.1 | 
COc1cc(C(=O)/C(Cl)=C/c2ccc(N(C)C)cc2)cc(OC)c1OC | 3.1 | 
COc1ccc(C(=O)/C=C/c2ccc(NC(C)=O)cc2)cc1 | 3.1 | 
COc1cc(C(O)/C=C/c2ccc(N(C)C)cc2)cc(OC)c1OC (stereo not given) | 3.1 | 
COc1cc(C(=O)/C=C/c2ccccc2)cc(OC)c1OC | 0.15 | 
COc1ccc(OC)c(C(=O)/C=C/c2ccc(N(C)C)cc2)c1 | 0.0075 | ED (HeLa [5]): 1.5 µg/mL
CC(=O)Nc1ccc(/C=C/C(=O)c2cccc(Cl)c2)cc1 | >100 | 
CCCCOc1ccc(/C=C/C(=O)c2cc(OC)c(OC)c(OC)c2)cc1 | >25 | 
COc1cc(C(=O)/C=C/c2ccc(OC(C)C)cc2)cc(OC)c1OC | >25 | 

SMILES | ED (HeLa [1]) [µg/mL] | further results
COc1ccc(C(=O)/C=C/c2ccc(N(C)C)cc2)cc1OC | 3.1 | 
COc1cc(C(=O)/C=C/C=C/c2ccc(N(C)C)cc2)cc(OC)c1OC | 3.1 | 
COc1cc(C(=O)/C=C/c2ccc(F)cc2)cc(OC)c1OC | >25 | 
COc1cc(C(=O)/C=C/c2cccc(N(C)C)c2)cc(OC)c1OC | >100 | 
COc1ccc(C(=O)/C(C)=C/c2ccc(N(C)C)cc2)c(OC)c1OC | 1.5 | T/C (B16 [3]): 190%; T/C (L1210 [4]): 138%; T/C (L1210 [8]): 121%
COc1cc(C(=O)C#Cc2ccccc2)cc(OC)c1OC | >6.25 | 
COc1cc(C(=O)/C=C/c2cccc([N+](=O)[O-])c2)cc(OC)c1OC | >100 | 
COc1ccc(C(=O)/C=C/c2cccs2)c(OC)c1OC | 3.1 | 
COc1cc(C(=O)CCc2ccc(N(C)C)cc2)cc(OC)c1OC | 3.1 | 
CCc1cccc(C(=O)/C=C/c2ccc(NC(C)=O)cc2)c1 | >100 | 
CC(=O)Nc1ccc(/C=C/C(=O)c2ccc(C#N)cc2)cc1 | 25 | 
COc1cc(/C=C/C(=O)c2ccccc2)cc(OC)c1OC | >25 | 
COc1cc(C(=O)/C=C/c2ccc(N(C)C)cc2)cc(OC)c1OC | 0.015 | ED (HeLa [5]): 12.5 µg/mL
COc1cc(C(=O)/C=C/c2ccc(C(C)(C)C)cc2)cc(OC)c1OC | 2.5 | 
COc1ccc(C(=O)/C(Br)=C/c2ccc(N(C)C)cc2)c(OC)c1OC | 0.15 | T/C (B16 [9]): 192%; T/C (L1210 [4]): 140%; ED (HeLa [5]): 6.25 µg/mL; T/C (L1210 [8]): 145%
COc1cc(C(=O)/C=C(\C)c2ccc(N(C)C)cc2)cc(OC)c1OC | >100 | 
COc1cc(C(=O)/C(C)=C/c2ccc(N(C)C)cc2)cc(OC)c1OC | 0.019 | ED (HeLa [5]): 0.3 µg/mL
COc1cc(C(=O)/C=C/c2ccc(N(C)C)cc2C)cc(OC)c1OC | 0.0075 | 
COc1cc(C(=O)/C=C/c2ccc(Br)cc2)cc(OC)c1OC | 0.015 | 
CC/C(=C\c1ccc(N(C)C)cc1)C(=O)c1ccc(OC)c(OC)c1OC | 0.15 | 
CO/N=C(\C=C\c1ccc(N(C)C)cc1)c1cc(OC)c(OC)c(OC)c1 | 0.3 | 
COc1ccc(C(=O)/C=C/c2ccc(N(C)C)cc2)c(OC)c1OC | 0.015 | 
COc1ccc(C(=O)/C(Cl)=C/c2ccc(N(C)C)cc2)c(OC)c1OC | 0.015 | 
COc1ccc(C(=O)/C=C/c2ccc(N(C)C)cc2C)c(OC)c1OC | 3.1 | 
CCN(CC)c1ccc(/C=C(\C)C(=O)c2cc(OC)c(OC)c(OC)c2)cc1 | 0.0075 | 

SMILES | ED (HeLa [1]) [µg/mL] | further results
COc1cc(C(=O)/C=C/c2ccc(NC(C)=O)cc2)cc(OC)c1OC | 3.1 | 
COc1cc(C(=O)/C=C/c2ccco2)cc(OC)c1OC | 5 | 
COc1cc(C(=O)/C=C/c2ccc(C(F)(F)F)cc2)cc(OC)c1OC | 6.25 | 
CCN(CC)c1ccc(/C=C(\C)C(=O)c2ccc(OC)c(OC)c2OC)cc1 | 25 | 
CCN(CC)c1ccc(/C=C(\C)C(=O)c2cc(OC)ccc2OC)cc1 | 0.15 | 
COc1cc(C(=O)/C=C/c2ccc(N(C)C)cc2)cc(OC)c1O | 3.1 | 
COc1cc(C(=O)/C=C/c2ccc(C#N)cc2)cc(OC)c1OC | 3.1 | 
CCOc1ccc(/C=C/C(=O)c2cc(OC)c(OC)c(OC)c2)cc1 | 0.15 | 
COc1ccc(OC)c(C(=O)/C(Br)=C/c2ccc(N(C)C)cc2)c1 | 0.0075 | 
CCN(CC)c1ccc(/C=C/C(=O)c2cc(OC)c(OC)c(OC)c2)cc1 | 0.0075 | 
COc1cc(OC)c(C(=O)/C=C/c2ccc(NC(C)=O)cc2)c(OC)c1 | 3.1 | 
COc1cc(C(=O)/C=C/c2ccccc2C(F)(F)F)cc(OC)c1OC | 100 | 
CC(=O)Nc1ccc(/C=C/C(=O)c2ccc(C(C)(C)C)cc2)cc1 | 0.25 | 
CC(=O)Nc1ccc(/C=C/C(=O)c2cccc(C(F)(F)F)c2)cc1 | 25 | 
COc1cc(C(=O)/C=C/c2ccc(N)cc2)cc(OC)c1OC | 0.15 | 
COc1cc(/C=C/C(=O)c2ccc(N(C)C)cc2)cc(OC)c1OC | 0.15 | 
COc1cc(C(=O)/C(Br)=C/c2ccc(N(C)C)cc2)cc(OC)c1OC | 0.0038 | ED (HeLa [5]): 1.5 µg/mL
COc1ccc(C(=O)/C=C/c2ccc(N(C)C)cc2)c(OC)c1 | 6.25 | 
CC(=O)Nc1ccc(/C=C/C(=O)c2ccc(C(N)=O)cc2)cc1 | 3.1 | 
COc1cc(C(=O)/C=C/c2ccc([N+](=O)[O-])cc2)cc(OC)c1OC | 25 | 
CCN(CC)c1ccc(/C=C/C(=O)c2ccc(OC)c(OC)c2OC)cc1 | 0.15 | 
COc1ccc(C(=O)/C(C)=C/c2ccccc2)c(OC)c1OC |  | ED (HeLa [5]): 6.25 µg/mL
CC[C@]1(O)C[C@@H]2CN(CCc3c([nH]c4ccccc34)[C@@](C(=O)OC)(c3cc4c(cc3OC)N(C)[C@H]3[C@@](O)(C(=O)OC)[C@H](OC(C)=O)[C@]5(CC)C=CCN6CC[C@]43[C@@H]65)C2)C1 [VINBLASTINE] | 0.0015 | T/C (L1210 [10]): 140%; T/C (B16 [11]): 180%
COc1cc(C(=O)/C=C/c2ccc([S+](C)[O-])cc2)cc(OC)c1OC (stereo not given) | >100 | 
